Lipid droplet: modulators of hepatic lipid droplet formation; AML12 mouse hepatocytes, oleate lipid droplets, BODIPY imaging; inhibition, % at 6.5 µM; 240,000 tested, 0.4% active;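 active = lipid droplet intensity inhibited by at least 50%, with more than 500 cells counted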
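Material – AML12 mouse liver cells · Also added – oleate loading, 100 µM · Compound dosing – 6.5 µM single-point dosing · Times – overnight treatment with compound plus oleate · Measured by – fluorescence imaging, 20x objective, two fields per well · Read-out – percent inhibition of filter-corrected integrated lipid droplet intensity per well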
SR-BI HDL uptake: inhibitors of mouse SR-BI mediated HDL lipid uptake | Q61009 | ldlA[mSR-BI] CHO cells, DiI-HDL uptake fluorescence, 3 h | inhibition, % at 12.5 µM | 320,000 tested, 0.96% active | AID 488896;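 active = mean replicate inhibition of at least 70% and a set share of replicates each scoring 70 or more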
NOD2-RIPK2 inh: inhibitors of human NOD2-RIPK2 interaction | 360,000 tested, 0.38% active | O43353 | CHO BLA complementation NOD2-RIPK2, CCF4 ratio | inhibition, % at 4.98 µM; in the data active = inhibition above about 21%
TLR4-MyD88 BLA: blocks binding of human TLR4 to MyD88. O00206+Q99836. HeLa CL3-4 TLR4/MyD88 BLA complementation, FRET ratio. inhibition, % at 8.4 µM. 200,000 tested, 0.18% active. AID 861; in the data active = inhibition above about 25%
TLR9-MyD88 inh: TLR9-MyD88 interaction inhibition | inhibition, % at 4.98 µM | 340,000 tested, 0.21% active | CHO BLA complementation TLR9-MyD88, CCF4 FRET ratio | Q9NR96+Q99836;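 active = inhibition above the mean over all tested compounds plus 3 SD, cut at about 21% in these data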
SR-BI DiI-HDL act: SR-BI HDL lipid transfer activation | CHO ldlA[mSR-BI] cells, DiI-HDL uptake fluorescence, 3 h; 100 = double the neutral-control signal | activation, % at 12.5 µM | 320,000 tested, 0.096% active | AID 504775;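 active = mean replicate activation of at least 60% and every replicate at or above 60%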
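Material: SR-BI-overexpressing, LDLR-lacking CHO cells; schedule: compound exposure 3 h, 37 °C; reagent: DiI-labelled HDL at 10 µg/mL final; technique: bottom-read fluorescence, 550/595 nm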
Of the large screens only hits and unclear results are named; the others gave an inactive call. This is a sample that favours compounds with a hit; in the whole collection about 1.6% have one here.

Cc1ccccc1N1CCN(C2CCCN(C(=O)c3cnsn3)C2)CC1 (stereo unspecified)	none (no result: TLR4-MyD88 BLA)
OCC[C@@H]1C[C@@H](O)[C@H](O)[C@@]2(CCCc3ccccc3O2)O1	none (no result: TLR4-MyD88 BLA)
O=C(/C=C/c1cc([N+](=O)[O-])ccc1OC(F)F)Nc1cccc(OC(F)F)c1	SR-BI HDL uptake 75.0
Cc1nc(N2CCCCC2)c2c(C)c(C(=O)Nc3cccc(C(F)(F)F)c3)sc2n1	SR-BI HDL uptake 78
Cc1ccc(-n2nc(C)cc2NC(=O)c2ccc(C)s2)cc1	SR-BI HDL uptake 87 (no result: Lipid droplet)
CCN(Cc1ccccc1)C(=O)CCS(=O)(=O)c1ccc2c(c1)CCN2C(C)=O	none (no result: TLR4-MyD88 BLA)
COc1ccc(-c2ccc(NCCC3=CCCCC3)nn2)cc1OC	SR-BI HDL uptake 74.9 (no result: Lipid droplet)
CC(=O)Nc1ccc(NC(=O)C(C)Sc2nnc(C3CC3)n2-c2ccccc2)cc1 (stereo unspecified)	none (no result: Lipid droplet, TLR4-MyD88 BLA)
COc1ccccc1Nc1cc(C(=O)N2CCc3ccccc3C2)c2ccccc2n1	none (no result: SR-BI HDL uptake, NOD2-RIPK2 inh, TLR9-MyD88 inh, SR-BI DiI-HDL act)
CN(C)S(=O)(=O)c1ccc(Cl)c(C(=O)OCC(=O)NC(=O)c2cccn2C)c1	SR-BI HDL uptake 72
COc1ccc(OC)c(NC(=O)c2cc(-c3cc(C)c(C)cc3O)n[nH]2)c1	none (no result: TLR4-MyD88 BLA)
O=C(Nc1ccc(Cl)c(S(=O)(=O)N2CCOCC2)c1)c1cc(-c2ccccn2)nc2ccccc12	SR-BI HDL uptake 82.7
O=[N+]([O-])c1ccc(Nc2ccccc2)c2nonc12	none (no result: TLR4-MyD88 BLA)
COC(=O)c1c(NC(=O)c2ccoc2C)sc2c1CCC2	none
CN=C(C)/C(C(=O)OC)=C(/O)c1ccc(Cl)cc1Cl	none (no result: TLR4-MyD88 BLA)
COc1cccc(/C=N/NC(=O)c2cc(-c3ccccn3)nc3ccccc23)c1O	SR-BI HDL uptake 103 (no result: Lipid droplet, TLR4-MyD88 BLA)
COc1ccc(-c2csc(NC3=NCCCCC3)n2)cc1	none
COc1ccccc1NS(=O)(=O)c1cccc(NC(=O)c2[nH]c(C)c(C(C)=O)c2C)c1	none (no result: SR-BI HDL uptake, TLR4-MyD88 BLA, SR-BI DiI-HDL act)
O=C(Nc1cccc(-c2csc(Nc3ccc(Cl)cc3)n2)c1)c1cc([N+](=O)[O-])cc(C(F)(F)F)c1	SR-BI HDL uptake 127 (no result: TLR4-MyD88 BLA)
CC(C)(C)CN1CCC(Oc2cccc(C(=O)N3CCC[C@H]3CO)c2)CC1	none (no result: TLR4-MyD88 BLA)
COc1ccc(NC(=O)C(C)Sc2nnc3c4c(nc(-c5ccc(OC)cc5)n23)CC(C)(C)OC4)cc1 (stereo unspecified)	Lipid droplet 52
CC1CC(C)CN(S(=O)(=O)CC23CCC(CC2=O)C3(C)C)C1 (stereo unspecified)	none (no result: SR-BI HDL uptake, TLR4-MyD88 BLA, SR-BI DiI-HDL act)
Cn1cc(C(=O)N/N=C/c2c(O)ccc3ccccc23)ccc1=O	SR-BI HDL uptake 102.1
COc1cc(C(=O)O)nc(OC)n1	none
COc1ccc(/C=N/NC(=O)c2cc(-c3cccnc3)nc3ccccc23)c(OC)c1	SR-BI HDL uptake 74
Cc1ccc(NC(=O)COC(=O)Cc2ccsc2)cc1S(=O)(=O)N1CCOCC1	none
Cc1c(C(=O)Nc2ccc(F)c(F)c2)oc2ccc(S(=O)(=O)N3CCCCC3)cc12	SR-BI HDL uptake 75.1
COc1ccccc1C(=O)NC(=O)COC(=O)C1CC2CCCC(C1)C2=O (stereo unspecified)	none (no result: TLR4-MyD88 BLA)
CN(C)S(=O)(=O)c1cccc(C(=O)Nc2cc(Cl)cc(Cl)c2)c1	SR-BI HDL uptake 73.2
O=C(NC1CCN(Cc2ccccc2)CC1)c1ccc(S(=O)(=O)NCc2ccco2)cc1	none
Cc1cc(/C=N/NC(=O)c2cccc(F)c2)c(C)n1-c1ccccc1	SR-BI HDL uptake 73
CON/C=C(\C=Nc1ccc(Cl)cc1)c1ncc(C(F)(F)F)cc1Cl	SR-BI HDL uptake 73
COc1ccc(-c2nn(-c3ccccc3)cc2/C=N/Nc2ccc(S(N)(=O)=O)cc2[N+](=O)[O-])cc1OC	SR-BI HDL uptake 79
Cn1nccc1C(=O)N/N=C/c1c(O)ccc2ccccc12	SR-BI HDL uptake 105.4 (no result: TLR4-MyD88 BLA)
Cc1cccc(N2CCN(c3nnnn3-c3ccccc3)CC2C)c1 (stereo unspecified)	none
CCOC(=O)/C(=C\C=C1/Sc2cc(OCC)c(OCC)cc2N1CC)C(C)=O	SR-BI HDL uptake 78.3
CCOc1cc(/C=N/Nc2nc(-c3cccc(S(=O)(=O)N4CCCC4)c3)cs2)ccc1O	SR-BI HDL uptake 98.1
